Laboratory results taken from ChEMBL document CHEMBL3425424, “Anti-inflammatory coumarin and benzocoumarin derivatives from Murraya alata” (J Nat Prod, 2015).

What was measured:
RAW264.7 [1] = assay: Antiinflammatory activity against mouse RAW264.7 cells assessed as reduction of LPS-induced NO production after 24 hrs; type: functional, cell-based; conditions: RAW264.7, 24 h
Procedure, shortened: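 RAW 264.7 murine macrophages were grown in DMEM with 10% FBS, penicillin and streptomycin at 37 °C under 5% CO2. Cells were seeded at 1 × 10^5 per well and given 1.0 μg/mL LPS (E. coli 0111:B4) with or without compound for 24 h at 37 °C. Supernatant NO was read by Griess reagent (10 min, room temperature, dark) at OD 540 nm against a sodium nitrite standard curve. Indomethacin was the positive control; three parallel runs, mean ± SD.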

RAW264.7 [2] = assay: Cytotoxicity against mouse RAW264.7 cells assessed as cell survival at 80 uM after 24 hrs by MTT assay; type: cell-based; conditions: raw264.7, 24 h
Procedure, shortened: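 Viability of RAW 264.7 murine macrophages was read by MTT assay. Cells were kept in DMEM with 10% FBS, 100 U/mL penicillin and 100 μg/mL streptomycin, humidified, 37 °C, 5% CO2.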

Row | IC50 (RAW264.7 [1]) | SMILES | Activity (RAW264.7 [2])
1 | 12.4 µM | COc1c(OC)c(CC=C(C)C)c2oc(=O)ccc2c1OC | Non-toxic
2 | 12.4 µM | COc1cc(OC)c2ccc(=O)oc2c1CC(C)(C)C=O | Non-toxic
3 |  | COc1ccc2ccc(=O)oc2c1C(=O)C(=O)C(C)C | Non-toxic
4 | 12.4 µM | COc1ccc2ccc(=O)oc2c1C(C=O)=C(C)C [MURRALONGIN] | Non-toxic
5 | 43.3 µM | C=C(C)C(O)C(OCC)c1c(OC)ccc2ccc(=O)oc12 (centres undefined) | Non-toxic
6 | 6 µM | COc1cc(OC)c2ccc(=O)oc2c1/C=C/C(C)=O | Non-toxic
7 | 12.4 µM | C=C(C)/C=C/c1c(OC)cc(OC)c2ccc(=O)oc12 | Non-toxic
8 | 12.4 µM | COc1c(OC)c(CC(O)C(C)(C)O)c2oc(=O)ccc2c1OC (centres undefined) | Non-toxic
9 | 31.9 µM | CCOC(C)(C)C(O)Cc1c(OC)cc(OC)c2ccc(=O)oc12 (centres undefined) | Non-toxic
10 | 12.4 µM | C=C(C)[C@H](O)[C@H](OCC)c1c(OC)ccc2ccc(=O)oc12 | Non-toxic
11 | 13.8 µM | COc1cc(OC)c2ccc(=O)oc2c1CC=O | Non-toxic
12 | 20.6 µM | COc1cc(OC)c2ccc(=O)oc2c1CC(=O)C(C)C | Non-toxic
13 | 12.4 µM | COc1c(OC)c(/C=C/C(C)(C)O)c2oc(=O)ccc2c1OC | Non-toxic
14 | 20.5 µM | COc1cc(OC)c2ccc(=O)oc2c1/C=C/C(C)C | Non-toxic
15 | 34.2 µM | CCOC(C)(C)[C@@H](O)Cc1c(OC)c(OC)c(OC)c2ccc(=O)oc12 | Non-toxic
16 | 12.4 µM | COc1cc(OC)c2ccc(=O)oc2c1C[C@@H](O)C(C)(C)O | Non-toxic

Row | IC50 (RAW264.7 [1]) | SMILES | Activity (RAW264.7 [2])
17 | 12.4 µM | COc1ccc2ccc(=O)oc2c1 [HERNIARIN] | Non-toxic
18 | 12.4 µM | COc1ccc2ccc(=O)oc2c1C(O)C(=O)C(C)C (centres undefined) | Non-toxic
19 | 14.5 µM | C=C(C)/C=C\c1c(OC)cc(OC)c2ccc(=O)oc12 | Non-toxic
20 | 12.4 µM | COc1cc(OC)c2ccc(=O)oc2c1CC(C)(C)C(=O)O | Non-toxic
21 | 12.4 µM | C=C(C)[C@@H](O)Cc1c(OC)cc(OC)c2ccc(=O)oc12 | Non-toxic
22 | 12.4 µM | COc1cc2c(c3oc(=O)ccc13)C=CC(C)(C)O2 | Non-toxic
23 | 33.1 µM | COc1cc(OC)c2ccc(=O)oc2c1CC=C(C)C | Non-toxic
24 | 28.3 µM | COc1cc(OC)c2ccc(=O)oc2c1C/C=C(\C)C=O | Non-toxic
25 | 12.4 µM | CC(C)=CCc1cc2ccc(=O)oc2c2c1OC(C)(C)C=C2 | Non-toxic
26 | 6.3 µM | COc1ccc2c(c1)c(CC(=O)O)c(C)n2C(=O)c1ccc(Cl)cc1 [INDOMETHACIN] | 
27 | 12.4 µM | COc1ccc2ccc(=O)oc2c1CC=C(C)C [OSTHOLE] | Non-toxic
28 | 9.1 µM | COc1cc2cc(COC(=O)CC(C)C)ccc2c2oc(=O)ccc12 | Non-toxic
29 | 12.4 µM | COc1cc2cc(C)ccc2c2oc(=O)ccc12 | Non-toxic
30 | 12.4 µM | C=C(C)Cc1c(OC)cc(OC)c2ccc(=O)oc12 | Non-toxic
31 | 12.4 µM | COc1cc(OC)c2ccc(=O)oc2c1C(=O)C(=O)C(C)C | Non-toxic
32 | 12.4 µM | C=C(C)[C@H](O)[C@H](O)c1c(OC)ccc2ccc(=O)oc12 (relative stereo) | Non-toxic

Row | SMILES | IC50 (RAW264.7 [1]) | Activity (RAW264.7 [2])
33 | C=C(C)[C@H](Cc1c(OC)ccc2ccc(=O)oc12)OO | 12.4 µM | Non-toxic
